Results published in article PMC3607822 (The Journal of General Physiology, 2013).

Key:
[1] = target: CNGA3 ΔN (2-156), 613X channels (Homo sapiens, UniProt Q16281); assay: Inside-out patch clamp, CNGA3 ΔN; assay type: biochemical
[2] = target: CNGA3 N5R-A, 613X channels (Homo sapiens, UniProt Q16281, R72A/R75A/R81A/R82A/R86A); assay: Inside-out patch clamp, CNGA3 N5R-A, 613X; assay type: biochemical
[3] = target: CNGA3 N7R-A (R72A, R75A, R81A, R82A, R86A, R101A, R103A) channels (Homo sapiens, UniProt Q16281, R101A/R103A/R72A/R75A/R81A/R82A/R86A); assay: Inside-out patch clamp, CNGA3 N7R-A; assay type: biochemical
[4] = target: T1, CNGA3 RR-EE (R643E, R646E) channels (Homo sapiens, UniProt Q16281, R643E/R646E); assay: Inside-out patch clamp, CNGA3 RR-EE; assay type: biochemical
T1 sequence (Q16281 1-694 R643E/R646E): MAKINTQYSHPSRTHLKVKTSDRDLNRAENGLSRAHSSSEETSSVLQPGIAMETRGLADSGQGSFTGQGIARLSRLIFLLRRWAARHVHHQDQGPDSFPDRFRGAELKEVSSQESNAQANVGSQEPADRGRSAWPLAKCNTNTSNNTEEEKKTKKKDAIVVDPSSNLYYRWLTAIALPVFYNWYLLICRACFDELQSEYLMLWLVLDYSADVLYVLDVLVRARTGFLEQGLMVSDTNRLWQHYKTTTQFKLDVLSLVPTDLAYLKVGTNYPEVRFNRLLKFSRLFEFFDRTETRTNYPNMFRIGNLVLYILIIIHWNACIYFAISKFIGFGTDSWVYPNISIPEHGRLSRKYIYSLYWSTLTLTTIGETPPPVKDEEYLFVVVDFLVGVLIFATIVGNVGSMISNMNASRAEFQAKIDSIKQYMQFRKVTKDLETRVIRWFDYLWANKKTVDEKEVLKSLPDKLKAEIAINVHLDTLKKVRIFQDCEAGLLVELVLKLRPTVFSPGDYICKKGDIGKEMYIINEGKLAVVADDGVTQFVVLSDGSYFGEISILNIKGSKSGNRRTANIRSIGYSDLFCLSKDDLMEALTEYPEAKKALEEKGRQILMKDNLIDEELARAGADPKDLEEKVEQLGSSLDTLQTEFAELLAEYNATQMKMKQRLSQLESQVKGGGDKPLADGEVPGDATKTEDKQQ

[5] = target: CNGA3 N2R-A, 613X channels (Homo sapiens, UniProt Q16281, R101A/R103A); assay: Inside-out patch clamp, CNGA3 N2R-A, 613X; assay type: biochemical
[6] = target: CNGA3 ΔN (51-107), 613X channels (Homo sapiens, UniProt Q16281, DEL51-107); assay: Inside-out patch clamp, CNGA3 ΔN; assay type: biochemical
[7] = target: CNGA3 ΔN (2-156) channels (Homo sapiens, UniProt Q16281); assay: Inside-out patch clamp, CNGA3 ΔN; assay type: biochemical
CNGA3 D609K channels = CNGA3 D609K channels (Homo sapiens, UniProt Q16281, D609K); assay: Inside-out patch clamp, CNGA3 D609K; assay type: biochemical; details: estimated using tetracaine block
[8] = test system: PA-LP+RR-QQ CNGA3 channels; assay: Inside-out patch clamp, coexpression of A3 PA-LP with A3 RR-QQ; assay type: biochemical, human; details: 1 µM PIP3
CNGA1 homomeric channels = CNGA1 homomeric channels (Bos taurus, UniProt Q00194); assay: Inside-out patch clamp, homomeric CNGA1; assay type: biochemical, bovine; details: PIP3 or PIP2 application
[9] = target: GST fusion of CNGA3 C-terminal region (A3C, amino acids 612–694) (Homo sapiens, UniProt Q16281); assay: In vitro PIP3-agarose bead pull-down, A3C; assay type: binding; details: PIP3-agarose beads, anti-GST immunoblot; not quantitative
Outline: (§1)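 Recombinant GST fusions of channel fragments expressed in E. coli and purified; soluble fraction kept after 20,000 g, 4°C, 30 min. Protein (2 µg/ml) rocked with PIP3- or control agarose beads, 2 h, 4°C, in 10 mM Hepes pH 7.4, 50 mM NaCl, 2 mM EDTA, 0.25% Triton X-100, 0.25% NP-40. Five washes, elution in sample buffer, reducing SDS gel, anti-GST (1:2,000, overnight) immunoblot, chemiluminescence; […].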

[10] = target: CNGA1 with CNGB3 channels (UniProt Q00194+Q9NQW8); assay: Inside-out patch clamp, CNGA1 with CNGB3; assay type: biochemical, bovine, human; details: 1 µM PIP3
Outline: (§2)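 Subunit cRNAs (~20 ng, B in excess over A) injected into stage IV Xenopus oocytes; inside-out patches 2–7 d later, 20–22°C, symmetric 130 mM NaCl, 0.2 mM EDTA, 3 mM Hepes pH 7.2. Heteromer formation checked by 25 µM l-cis-diltiazem with 1 mM cGMP. diC8 phosphoinositides applied intracellularly in phosphatase-inhibitor cocktail. cGMP dose–response at +80 mV, leak-subtracted, Hill fit before/after for K1/2; mean ± SEM.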

A2ΔN+B1 channels = A2ΔN+B1 channels (UniProt Q00195+Q14028, DEL61-90); assay: Inside-out patch clamp, A2ΔN+B1; assay type: biochemical, rat, human; details: 1 µM PIP3
Outline: as §2

GST fusion A3N7R-A = GST fusion A3N7R-A (Homo sapiens, UniProt Q16281, R101A/R103A/R72A/R75A/R81A/R82A/R86A); assay: In vitro PIP3-agarose bead pull-down, A3N7R-A; assay type: binding; details: PIP3-agarose beads, anti-GST immunoblot; compared with A3N
Outline: as §1

GST fusion A3C-635X = GST fusion A3C-635X (Homo sapiens, UniProt Q16281); assay: In vitro PIP3-agarose bead pull-down, A3C-635X; assay type: binding; details: PIP3-agarose beads, anti-GST immunoblot; compared with A3C
Outline: as §1

[11] = target: GST fusion of CNGA3 N-terminal region (A3N, amino acids 1–164) (Homo sapiens, UniProt Q16281); assay: In vitro PIP3-agarose bead pull-down, A3N; assay type: binding; details: PIP3-agarose beads, anti-GST immunoblot
Outline: as §1

[12] = read-out: K1/2 cGMP, +80 mV, no PIPn

Sequence of CNGA1 with CNGB3 channels (Q00194 whole entry): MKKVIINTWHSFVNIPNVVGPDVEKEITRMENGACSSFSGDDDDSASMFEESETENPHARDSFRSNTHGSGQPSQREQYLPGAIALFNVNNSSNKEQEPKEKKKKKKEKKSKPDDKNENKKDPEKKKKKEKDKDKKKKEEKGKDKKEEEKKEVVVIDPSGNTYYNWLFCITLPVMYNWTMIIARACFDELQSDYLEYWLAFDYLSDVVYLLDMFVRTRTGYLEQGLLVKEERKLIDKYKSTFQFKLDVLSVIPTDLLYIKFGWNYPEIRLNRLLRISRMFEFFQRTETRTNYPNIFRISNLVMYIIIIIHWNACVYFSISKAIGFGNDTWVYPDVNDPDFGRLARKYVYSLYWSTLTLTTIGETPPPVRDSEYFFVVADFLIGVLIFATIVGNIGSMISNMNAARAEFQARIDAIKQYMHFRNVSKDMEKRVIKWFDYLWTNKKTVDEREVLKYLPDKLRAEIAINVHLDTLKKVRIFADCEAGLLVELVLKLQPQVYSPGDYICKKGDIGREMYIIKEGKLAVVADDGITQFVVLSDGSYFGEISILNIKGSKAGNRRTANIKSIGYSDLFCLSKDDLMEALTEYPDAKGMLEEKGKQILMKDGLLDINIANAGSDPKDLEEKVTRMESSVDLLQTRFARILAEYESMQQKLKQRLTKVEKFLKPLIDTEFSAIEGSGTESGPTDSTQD
Sequence of CNGA1 with CNGB3 channels (Q9NQW8 whole entry): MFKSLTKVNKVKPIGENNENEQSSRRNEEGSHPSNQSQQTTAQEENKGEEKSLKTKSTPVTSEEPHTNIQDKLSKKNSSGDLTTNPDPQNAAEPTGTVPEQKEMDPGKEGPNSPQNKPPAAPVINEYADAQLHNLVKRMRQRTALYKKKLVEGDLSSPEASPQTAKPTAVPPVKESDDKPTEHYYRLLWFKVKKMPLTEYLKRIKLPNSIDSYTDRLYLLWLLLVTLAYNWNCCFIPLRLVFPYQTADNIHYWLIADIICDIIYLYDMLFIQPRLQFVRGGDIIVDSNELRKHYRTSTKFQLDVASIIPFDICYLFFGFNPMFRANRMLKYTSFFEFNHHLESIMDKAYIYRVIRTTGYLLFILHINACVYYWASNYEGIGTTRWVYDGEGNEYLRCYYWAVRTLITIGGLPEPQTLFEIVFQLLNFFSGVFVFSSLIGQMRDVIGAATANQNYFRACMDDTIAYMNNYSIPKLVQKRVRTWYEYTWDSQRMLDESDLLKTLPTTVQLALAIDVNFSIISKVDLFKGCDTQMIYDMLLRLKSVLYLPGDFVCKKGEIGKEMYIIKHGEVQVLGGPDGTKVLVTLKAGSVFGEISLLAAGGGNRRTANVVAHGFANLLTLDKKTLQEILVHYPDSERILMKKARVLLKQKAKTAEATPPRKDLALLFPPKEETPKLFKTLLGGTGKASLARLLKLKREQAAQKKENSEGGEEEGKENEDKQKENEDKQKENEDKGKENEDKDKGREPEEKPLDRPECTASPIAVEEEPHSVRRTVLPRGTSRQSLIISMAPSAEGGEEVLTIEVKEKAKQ
Sequence of CNGA1 homomeric channels (Q00194 whole entry, the tested form may be a part): as the sequence (Q00194 whole entry) above

For `Nc1nc2c(ncn2[C@@H]2O[C@@H]3COP(=O)(O)O[C@H]3[C@H]2O)c(=O)[nH]1` [cGMP, cyclic guanosine monophosphate], the Hill coefficient ([1]; cGMP activation) was 1.66 ± 0.10 (6), the EC50 [1, 12] was 15.8 ± 2.8 µM and the Hill coefficient ([2]; cGMP activation) was 1.71 ± 0.05 (8). For the same molecule, the EC50 [2, 12] was 16.7 ± 0.98 µM, the Hill coefficient ([3]; cGMP activation) was 1.59 ± 0.18 (4) and the EC50 [3, 12] was 8.89 ± 1.15 µM. For the same molecule, the Hill coefficient ([4]; cGMP activation) was 1.95 ± 0.05 (4), the EC50 [4, 12] was 8.29 ± 0.47 µM and the “Po max cGMP” value ([4]; saturating cGMP) was 0.93 ± 0.03 (4). The Hill coefficient ([5]; cGMP activation) was 1.68 ± 0.03 (4), the EC50 [5, 12] was 16.1 ± 0.59 µM and the Hill coefficient ([6]; cGMP activation) was 1.90 ± 0.06 (4). The EC50 [6, 12] was 11.1 ± 2.28 µM, the Hill coefficient ([7]; cGMP activation) was 1.77 ± 0.07 (9) and the EC50 [7, 12] was 9.16 ± 0.65 µM. The “Po max cGMP” value (CNGA3 D609K channels) was 0.78 ± 0.01.

“phosphatidylinositol (3,4,5)-trisphosphate [PIP3]” was tested, and the “Imax cAMP/cGMP (PIP3/control)” value [8] was 1.67 ± 0.06, the “effect on relative cAMP efficacy” value (CNGA1 homomeric channels) was “decreased relative cAMP efficacy” and the “in vitro PIP3 binding” value [9] was “binding was observed”. For the same molecule, the “regulation of K1/2 cGMP by PIP3” value [10] was “PIP3-sensitive”, the “regulation of K1/2 cGMP by PIP3” value (A2ΔN+B1 channels) was “insensitive to regulation by PIP3” and the “in vitro PIP3 binding” value (GST fusion A3N7R-A) was “attenuated binding to PIP3 beads”. The “in vitro PIP3 binding” value (GST fusion A3C-635X) was “attenuated binding to PIP3 beads” and the “in vitro PIP3 binding” value [11] was “able to directly bind PIP3”.
